Reference: ChEMBL document CHEMBL1275598, “In vitro activity of ceftaroline against community-associated methicillin-resistant, vancomycin-intermediate, vancomycin-resistant, and daptomycin-nonsusceptible Staphylococcus aureus isolates” (2010)

Legend:
Staphylococcus aureus [1] = experiment: Antimicrobial activity against vancomycin-intermediate Staphylococcus aureus by microdilution method in presence of 50 mg/L calcium; type: functional
In short: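 Daptomycin MIC by CLSI broth microdilution in cation-adjusted Mueller-Hinton broth supplemented with calcium to a final 50 mg/liter. The endpoint is the lowest concentration with no visible growth, read visually. S. aureus ATCC 29213 and E. faecalis ATCC 29212 were used as control strains.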

Staphylococcus aureus [2] = experiment: Antimicrobial activity against vancomycin resistant Staphylococcus aureus VRS-9 expressing SCCmec type 2 element by microdilution method in presence of 50 mg/L calcium
Staphylococcus aureus [3] = experiment: Antimicrobial activity against vancomycin resistant Staphylococcus aureus VRS-10 expressing SCCmec type 2 element by microdilution method in presence of 50 mg/L calcium
Staphylococcus aureus [4] = experiment: Antimicrobial activity against vancomycin intermediate Staphylococcus aureus NRS-51 expressing SCCmec type 2 element by microdilution method in presence of 50 mg/L calcium; type: functional
In short: (§1)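 Daptomycin MIC by CLSI broth microdilution in cation-adjusted Mueller-Hinton broth, supplemented with calcium to a final 50 mg/liter. Read visually as the lowest concentration with no visible growth. ATCC 29213 and E. faecalis ATCC 29212 served as controls. CA-MRSA and DNSSA isolates came from patients at the study hospital; VISA isolates came from NARSA.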

Staphylococcus aureus [5] = experiment: Antimicrobial activity against vancomycin intermediate Staphylococcus aureus NRS-74 expressing SCCmec type 2 element by microdilution method in presence of 50 mg/L calcium; type: functional
In short: (§2)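 Broth microdilution per CLSI in cation-adjusted Mueller-Hinton broth supplemented with calcium to 50 mg/liter final. Antibiotic powders were reconstituted per CLSI. The MIC was read visually as the lowest drug concentration with no visible growth. S. aureus ATCC 29213 and E. faecalis ATCC 29212 served as control strains.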

Staphylococcus aureus [6] = experiment: Bactericidal activity against vancomycin-intermediate Staphylococcus aureus assessed as antibiotic concentration that reduced the number of viable cells by =>99.9% by colony count method in presence of 50 mg/L calcium; type: functional
In short: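 MBC per CLSI following microdilution in cation-adjusted Mueller-Hinton broth with calcium added to 50 mg/liter final. Defined as the concentration giving ≥99.9% reduction in viable cells, judged from colony counts of the growth control well against Pearson rejection-value tables.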

Staphylococcus aureus [7] = experiment: Antimicrobial activity against vancomycin-intermediate Staphylococcus aureus assessed as susceptible isolates by microdilution method in presence of 50 mg/L calcium; type: functional
In short: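 Broth microdilution MIC per CLSI in cation-adjusted Mueller-Hinton broth, with calcium added to a final 50 mg/liter for daptomycin testing. MIC is the lowest drug concentration with no visible growth, read by eye. Percent susceptible was assigned from CLSI breakpoints. S. aureus ATCC 29213 and E. faecalis ATCC 29212 served as control strains.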

Staphylococcus aureus [8] = experiment: Antimicrobial activity against vancomycin intermediate Staphylococcus aureus NRS-23 expressing SCCmec type 2 element by microdilution method in presence of 50 mg/L calcium; type: functional; in short: as §1
Staphylococcus aureus [9] = experiment: Antimicrobial activity against vancomycin resistant Staphylococcus aureus VRS-4 expressing SCCmec type 4 element by microdilution method in presence of 50 mg/L calcium
Staphylococcus aureus [10] = experiment: Antimicrobial activity against vancomycin intermediate Staphylococcus aureus NRS-73 expressing SCCmec type 4d element by microdilution method in presence of 50 mg/L calcium; type: functional; in short: as §1
Staphylococcus aureus [11] = experiment: Antimicrobial activity against vancomycin intermediate Staphylococcus aureus NRS-76 expressing SCCmec type 2 element by microdilution method in presence of 50 mg/L calcium; type: functional; in short: as §2

Structure (SMILES): CCCCCCCCCC(=O)N[C@@H](Cc1c[nH]c2ccccc12)C(=O)N[C@H](CC(N)=O)C(=O)N[C@@H](CC(=O)O)C(=O)N[C@@H]1C(=O)NCC(=O)N[C@@H](CCCN)C(=O)N[C@@H](CC(=O)O)C(=O)N[C@H](C)C(=O)N[C@@H](CC(=O)O)C(=O)NCC(=O)N[C@H](CO)C(=O)N[C@@H]([C@H](C)CC(=O)O)C(=O)N[C@@H](CC(=O)c2ccccc2N)C(=O)O[C@@H]1C
- MIC50 (Staphylococcus aureus [1]): 2 µg/mL
- MIC90 (Staphylococcus aureus [1]): 4 µg/mL
- MIC (Staphylococcus aureus [2]): 0.5 µg/mL
- MIC (Staphylococcus aureus [3]): 0.5 µg/mL
- MIC (Staphylococcus aureus [4]): 1 µg/mL
- MIC (Staphylococcus aureus [5]): 4 µg/mL
- MBC50 (Staphylococcus aureus [6]): 2 µg/mL
- MBC90 (Staphylococcus aureus [6]): 4 µg/mL
- MBC (Staphylococcus aureus [6]; Staphylococcus aureus): 0.5 µg/mL
- Activity (Staphylococcus aureus [7]): 35%
- MIC (Staphylococcus aureus [8]): 2 µg/mL
- MIC (Staphylococcus aureus [9]): 0.5 µg/mL
- MIC (Staphylococcus aureus [10]): 2 µg/mL
- MIC (Staphylococcus aureus [11]): 2 µg/mL
